Active and inactive are the calls of the source. No cut-off for these calls is given here.
What was measured:
[1] = biological target: T1, Epidermal growth factor receptor (Homo sapiens, UniProt P00533); experiment: Inhibition of EGFR after 1.5 hr by FRET assay
[2] = biological target: T2, Epidermal growth factor receptor (Homo sapiens, UniProt P00533, T790M); experiment: Inhibition of EGFR T790M mutant after 1.5 hr by FRET assay; assay type: protein assay
[3] = biological target: T3, Epidermal growth factor receptor (Homo sapiens, UniProt P00533, L858R); experiment: Inhibition of EGFR L858R mutant after 1.5 hr by FRET assay; assay type: protein assay
[4] = biological target: T4, Epidermal growth factor receptor (Homo sapiens, UniProt P00533, L861Q); experiment: Inhibition of EGFR L861Q mutant after 1.5 hr by FRET assay; assay type: protein assay
T4 sequence (P00533 25-1210 L861Q limits assumed): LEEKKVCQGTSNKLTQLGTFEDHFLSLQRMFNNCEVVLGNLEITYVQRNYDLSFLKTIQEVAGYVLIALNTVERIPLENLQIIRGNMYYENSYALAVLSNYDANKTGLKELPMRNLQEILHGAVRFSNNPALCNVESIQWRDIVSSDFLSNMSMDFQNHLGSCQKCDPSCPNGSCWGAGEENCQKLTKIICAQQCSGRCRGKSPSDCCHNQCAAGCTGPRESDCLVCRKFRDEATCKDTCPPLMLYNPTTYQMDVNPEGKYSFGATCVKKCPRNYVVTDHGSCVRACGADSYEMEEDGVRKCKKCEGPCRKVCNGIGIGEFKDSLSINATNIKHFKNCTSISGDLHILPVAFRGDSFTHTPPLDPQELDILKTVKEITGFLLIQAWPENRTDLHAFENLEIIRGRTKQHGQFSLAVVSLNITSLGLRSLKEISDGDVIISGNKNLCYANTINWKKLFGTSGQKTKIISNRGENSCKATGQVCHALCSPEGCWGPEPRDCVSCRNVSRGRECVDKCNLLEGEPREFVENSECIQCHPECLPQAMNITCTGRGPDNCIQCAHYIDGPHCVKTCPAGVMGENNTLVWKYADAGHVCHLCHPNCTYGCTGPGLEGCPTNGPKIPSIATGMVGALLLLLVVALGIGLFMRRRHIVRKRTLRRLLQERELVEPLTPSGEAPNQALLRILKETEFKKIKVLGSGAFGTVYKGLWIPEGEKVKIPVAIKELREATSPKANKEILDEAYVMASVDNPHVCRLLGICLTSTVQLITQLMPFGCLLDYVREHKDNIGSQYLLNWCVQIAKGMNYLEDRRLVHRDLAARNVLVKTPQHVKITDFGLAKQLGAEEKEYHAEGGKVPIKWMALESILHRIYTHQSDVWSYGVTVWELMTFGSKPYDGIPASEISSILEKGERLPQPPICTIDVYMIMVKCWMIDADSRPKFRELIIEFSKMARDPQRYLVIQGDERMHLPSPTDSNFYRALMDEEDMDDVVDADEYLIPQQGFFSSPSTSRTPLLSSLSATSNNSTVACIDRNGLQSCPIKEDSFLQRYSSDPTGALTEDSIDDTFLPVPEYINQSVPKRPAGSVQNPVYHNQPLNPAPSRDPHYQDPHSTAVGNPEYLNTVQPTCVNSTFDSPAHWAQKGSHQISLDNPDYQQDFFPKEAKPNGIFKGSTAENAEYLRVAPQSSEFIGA

[5] = biological target: T5, Epidermal growth factor receptor (Homo sapiens, UniProt P00533, L858R/T790M); experiment: Inhibition of EGFR L858R/T790M mutant after 1.5 hr by FRET assay; assay type: protein assay
T5 sequence (P00533 25-1210 T790M/L858R limits assumed): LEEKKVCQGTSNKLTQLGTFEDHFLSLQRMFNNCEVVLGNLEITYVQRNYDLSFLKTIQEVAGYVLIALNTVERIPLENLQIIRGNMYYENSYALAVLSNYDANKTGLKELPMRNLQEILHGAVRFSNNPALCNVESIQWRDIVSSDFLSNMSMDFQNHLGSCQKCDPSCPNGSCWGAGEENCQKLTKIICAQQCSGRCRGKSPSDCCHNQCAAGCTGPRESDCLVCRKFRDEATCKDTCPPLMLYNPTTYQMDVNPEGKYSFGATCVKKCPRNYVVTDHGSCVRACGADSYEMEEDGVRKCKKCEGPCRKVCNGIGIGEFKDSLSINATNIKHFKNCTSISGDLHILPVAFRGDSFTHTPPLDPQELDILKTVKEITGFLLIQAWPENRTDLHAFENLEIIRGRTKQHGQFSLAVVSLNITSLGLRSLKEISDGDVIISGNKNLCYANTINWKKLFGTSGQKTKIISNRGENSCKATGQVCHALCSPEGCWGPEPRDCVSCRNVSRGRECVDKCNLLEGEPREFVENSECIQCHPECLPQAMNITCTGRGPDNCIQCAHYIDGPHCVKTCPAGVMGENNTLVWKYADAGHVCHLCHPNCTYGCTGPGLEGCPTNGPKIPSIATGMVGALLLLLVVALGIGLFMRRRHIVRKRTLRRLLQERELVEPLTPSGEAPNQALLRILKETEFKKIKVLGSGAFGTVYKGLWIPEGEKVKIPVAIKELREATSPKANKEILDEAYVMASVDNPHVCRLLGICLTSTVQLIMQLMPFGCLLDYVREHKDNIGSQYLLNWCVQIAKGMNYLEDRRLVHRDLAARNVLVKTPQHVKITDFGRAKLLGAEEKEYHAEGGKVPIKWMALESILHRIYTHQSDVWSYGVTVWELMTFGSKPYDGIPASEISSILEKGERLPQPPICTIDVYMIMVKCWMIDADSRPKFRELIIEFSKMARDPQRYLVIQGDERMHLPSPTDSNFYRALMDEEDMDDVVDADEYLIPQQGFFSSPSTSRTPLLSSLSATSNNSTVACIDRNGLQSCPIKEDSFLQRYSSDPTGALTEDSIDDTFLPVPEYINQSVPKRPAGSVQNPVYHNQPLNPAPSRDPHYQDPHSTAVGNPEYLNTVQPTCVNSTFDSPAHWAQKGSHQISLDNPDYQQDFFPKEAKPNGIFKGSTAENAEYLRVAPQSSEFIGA

A-431 = experiment: Antiproliferative activity against human A431 cells overexpressing EGFR after 72 hrs by MTS assay; settings: A-431, 72 h
A549 = experiment: Antiproliferative activity against human A549 cells expressing wild type EGFR coexpressing k-Ras mutant after 72 hrs by MTS assay; settings: A549, 72 h
[6] = Antiproliferative activity against human HL7702 cells expressing wilt type EGFR after 72 hrs by MTS assay; settings: L02, 72 h
cells = settings: Homo sapiens, HCC827, 72 h
NCI-H1975 [7] = experiment: cells; settings: Homo sapiens, NCI-H1975, 72 h
[8] = biological target: Cytoplasmic tyrosine-protein kinase BMX (Homo sapiens) (UniProt P51813); experiment: Binding affinity to BMX
Method in brief: (§1)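 Ambit KINOMEscan binding assay. Binding for 1 h at r.t. Unbound kinase captured on immobilized affinity ligand and quantified by qPCR.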

[9] = biological target: Tyrosine-protein kinase JAK3 (Homo sapiens) (UniProt P52333); experiment: Binding affinity to JAK3; method in brief: as §1
[10] = system: Mast/stem cell growth factor receptor Kit (Homo sapiens), P10721 [V559D]; experiment: Binding affinity to KIT V559D mutant; method in brief: as §1
[11] = biological target: Tyrosine-protein kinase Lck (Homo sapiens) (UniProt P06239); experiment: Binding affinity to LCK; method in brief: as §1
[12] = biological target: Mitogen-activated protein kinase kinase kinase 15 (Homo sapiens) (UniProt Q6ZN16); experiment: Binding affinity to MAP3K15; method in brief: as §1
[13] = biological target: Platelet-derived growth factor receptor beta (Homo sapiens) (UniProt P09619); experiment: Binding affinity to PDGFRbeta; method in brief: as §1
[14] = biological target: Tyrosine-protein kinase Tec (Homo sapiens) (UniProt P42680); experiment: Binding affinity to TEC; method in brief: as §1
[15] = biological target: Activated CDC42 kinase 1 (Homo sapiens) (UniProt Q07912); experiment: Binding affinity to TNK2; method in brief: as §1
HCC827 [16] = experiment: Induction of Cell cycle arrest in human HCC827 cells harboring EGFR del E746-A750 mutant assessed as G1 phase cells after 24 hrs by flow cytometry assay; assay type: functional, cell-based
Method in brief: (§2)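 Cells in six-well plates serum-starved 24 h to synchronize in G0−G1, then treated at indicated concentrations for 24 h. Lightly trypsinized and cell-cycle distribution analysed by flow cytometry.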

NCI-H1975 [17] = experiment: Induction of Cell cycle arrest in human NCI-H1975 cells harboring EGFR L858R/T790M mutant assessed as G1 phase cells after 24 hrs by flow cytometry assay; assay type: functional, cell-based; method in brief: as §2
NCI-H1975 [18] = experiment: Antiproliferative activity against human NCI-H1975 cells harboring EGFR L858R/T790M mutant assessed as inhibition of colony formation after 9 days by crystal violet staining; assay type: functional, cell-based
Method in brief: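 H1975 cells seeded at 500 cells per 6-cm dish and grown 24 h, then treated at 0.1 to 10 nM. Medium with compound replaced every 3 days. After 9 days, fixed with 4% formaldehyde and stained with 0.2% crystal violet.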

[19] = Cytotoxicity against human HLF1 cells after 72 hrs by MTS assay; assay type: cell-based; settings: hlf1, 72 h
Method in brief: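 MTS proliferation read-out at 490 nm after 72 h exposure, cell number set to give absorbance 1.3−2.2. Six concentrations, 0.1 nM to 10 μM, at least six parallels each, repeated at least four times. IC50 from nonlinear sigmoidal dose−response fit.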

HCC827 [20] = experiment: Induction of apoptosis in human HCC827 cells harboring EGFR del E746-A750 mutant after 48 hrs by flow cytometry assay
NCI-H1975 [21] = experiment: Induction of apoptosis in human NCI-H1975 cells harboring EGFR L858R/T790M mutant after 48 hrs by flow cytometry assay
[22] = biological target: T1, Epidermal growth factor receptor; experiment: Binding affinity to EGFR
[23] = biological target: T2, Epidermal growth factor receptor; experiment: Binding affinity to EGFR T790M mutant
[24] = biological target: T3, Epidermal growth factor receptor; experiment: Binding affinity to EGFR L858R mutant
[25] = biological target: T4, Epidermal growth factor receptor; experiment: Binding affinity to EGFR L861Q mutant
[26] = biological target: T5, Epidermal growth factor receptor; experiment: Binding affinity to EGFR L858R/T790M mutant

T2 sequence (P00533 25-1210 T790M limits assumed): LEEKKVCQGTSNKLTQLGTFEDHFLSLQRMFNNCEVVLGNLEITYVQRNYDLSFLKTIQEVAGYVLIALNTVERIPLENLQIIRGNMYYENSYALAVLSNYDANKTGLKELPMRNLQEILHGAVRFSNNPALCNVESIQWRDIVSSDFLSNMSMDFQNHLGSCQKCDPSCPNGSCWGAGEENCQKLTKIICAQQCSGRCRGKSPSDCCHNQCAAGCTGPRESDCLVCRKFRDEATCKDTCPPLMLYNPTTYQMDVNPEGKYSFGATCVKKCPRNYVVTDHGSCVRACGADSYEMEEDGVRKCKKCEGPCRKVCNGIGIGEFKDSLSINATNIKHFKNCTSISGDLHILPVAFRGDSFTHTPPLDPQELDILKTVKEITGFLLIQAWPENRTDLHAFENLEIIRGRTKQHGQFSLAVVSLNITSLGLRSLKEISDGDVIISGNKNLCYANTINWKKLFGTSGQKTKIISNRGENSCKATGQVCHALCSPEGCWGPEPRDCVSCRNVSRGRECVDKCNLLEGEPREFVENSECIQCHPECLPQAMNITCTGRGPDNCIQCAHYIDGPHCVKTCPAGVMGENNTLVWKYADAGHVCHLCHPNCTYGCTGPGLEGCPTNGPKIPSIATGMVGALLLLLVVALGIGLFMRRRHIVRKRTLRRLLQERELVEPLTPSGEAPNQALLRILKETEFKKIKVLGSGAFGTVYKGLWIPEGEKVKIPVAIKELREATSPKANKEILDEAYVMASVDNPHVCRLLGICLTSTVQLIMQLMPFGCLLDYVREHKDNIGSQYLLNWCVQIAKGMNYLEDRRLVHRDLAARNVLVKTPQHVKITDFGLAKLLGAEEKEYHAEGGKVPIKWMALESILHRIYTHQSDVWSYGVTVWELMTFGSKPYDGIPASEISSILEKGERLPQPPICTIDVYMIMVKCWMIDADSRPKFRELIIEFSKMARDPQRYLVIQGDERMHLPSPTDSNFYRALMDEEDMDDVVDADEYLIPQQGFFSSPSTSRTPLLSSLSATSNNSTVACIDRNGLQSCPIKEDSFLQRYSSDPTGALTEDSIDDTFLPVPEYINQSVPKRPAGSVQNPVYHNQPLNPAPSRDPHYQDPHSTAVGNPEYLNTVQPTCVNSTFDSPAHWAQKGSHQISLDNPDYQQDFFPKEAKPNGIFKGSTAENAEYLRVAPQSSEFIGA
T1 sequence (P00533 whole entry): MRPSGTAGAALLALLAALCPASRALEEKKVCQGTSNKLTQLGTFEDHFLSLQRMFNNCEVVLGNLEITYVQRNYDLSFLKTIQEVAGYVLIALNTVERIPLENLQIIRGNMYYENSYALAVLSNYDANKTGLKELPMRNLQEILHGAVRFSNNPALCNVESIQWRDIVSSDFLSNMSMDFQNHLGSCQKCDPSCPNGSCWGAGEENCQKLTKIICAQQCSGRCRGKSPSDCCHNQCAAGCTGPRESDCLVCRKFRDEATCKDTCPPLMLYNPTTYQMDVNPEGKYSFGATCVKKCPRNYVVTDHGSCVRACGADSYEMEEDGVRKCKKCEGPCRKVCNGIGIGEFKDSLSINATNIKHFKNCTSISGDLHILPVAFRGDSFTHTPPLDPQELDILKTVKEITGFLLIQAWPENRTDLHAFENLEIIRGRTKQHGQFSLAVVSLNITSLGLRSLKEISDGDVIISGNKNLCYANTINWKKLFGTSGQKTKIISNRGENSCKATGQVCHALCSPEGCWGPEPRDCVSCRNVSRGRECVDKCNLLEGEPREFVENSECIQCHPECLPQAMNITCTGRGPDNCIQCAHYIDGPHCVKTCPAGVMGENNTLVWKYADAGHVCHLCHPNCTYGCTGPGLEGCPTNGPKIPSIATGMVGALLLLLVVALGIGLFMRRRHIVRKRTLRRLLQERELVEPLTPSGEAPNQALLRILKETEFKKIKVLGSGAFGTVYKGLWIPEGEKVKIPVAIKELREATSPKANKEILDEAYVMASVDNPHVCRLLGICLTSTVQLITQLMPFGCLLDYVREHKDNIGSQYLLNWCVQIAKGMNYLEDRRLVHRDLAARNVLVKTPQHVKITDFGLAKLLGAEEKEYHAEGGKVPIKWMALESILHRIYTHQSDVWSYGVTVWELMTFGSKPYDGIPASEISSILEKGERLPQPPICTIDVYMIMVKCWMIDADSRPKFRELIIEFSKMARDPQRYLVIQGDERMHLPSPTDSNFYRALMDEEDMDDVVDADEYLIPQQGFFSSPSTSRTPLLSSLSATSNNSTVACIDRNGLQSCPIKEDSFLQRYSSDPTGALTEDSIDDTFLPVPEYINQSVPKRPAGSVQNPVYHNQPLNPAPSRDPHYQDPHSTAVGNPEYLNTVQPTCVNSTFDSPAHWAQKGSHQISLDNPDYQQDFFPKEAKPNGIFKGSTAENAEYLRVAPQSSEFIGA

IC50 [1]	IC50 [2]	IC50 [3]	IC50 [4]	IC50 [5]	IC50 (A-431)	IC50 (A549)	IC50 (cells)	IC50 (NCI-H1975 [7])	SMILES	IC50 [6]	other results
16.4 nM	60.3 nM	10.3 nM	12.7 nM	28.9 nM	> 10000 nM	10500 nM	130 nM	150 nM	C=CC(=O)Nc1cccc(N2C(=O)N(C)Cc3cnc(Nc4ccc(N5CCOCC5)cc4OC)nc32)c1	> 10000 nM	–
0.43 nM	1.66 nM	0.53 nM	0.56 nM	1.19 nM	550 nM	11400 nM	14 nM	45 nM	C=CC(=O)Nc1cccc(N2C(=O)N(C)Cc3cnc(Nc4ccc(N5CCN(C)CC5)cc4)nc32)c1	7560 nM	–
1.52 nM	2.03 nM	1.66 nM	2.31 nM	3.57 nM	–	1770 nM	–	–	C=CC(=O)Nc1cccc(N2C(=O)N(c3ccc(Oc4ccccc4)cc3)Cc3cnc(Nc4ccc(N5CCN(C)CC5)cc4OC)nc32)c1	> 10000 nM	–
> 1000 nM	> 1000 nM	> 1000 nM	> 1000 nM	> 1000 nM	> 10000 nM	11200 nM	4890 nM	> 20000 nM	COc1cc(N2CCN(C)CC2)ccc1Nc1ncc2c(n1)N(c1cccc(N)c1)C(=O)N(C)C2	> 10000 nM	–
1.41 nM	5.24 nM	1.67 nM	3.43 nM	4.64 nM	–	2270 nM	–	–	C=CC(=O)Nc1cccc(N2C(=O)N(c3ccc(-c4ccccc4)cc3)Cc3cnc(Nc4ccc(N5CCN(C)CC5)cc4OC)nc32)c1	3690 nM	–
929 nM	> 1000 nM	> 1000 nM	837 nM	> 1000 nM	> 10000 nM	> 20000 nM	6920 nM	20100 nM	C=CC(=O)Nc1cccc(N2C(=O)N(C)Cc3cnc(NC)nc32)c1	> 10000 nM	–
> 1000 nM	> 1000 nM	> 1000 nM	> 1000 nM	> 1000 nM	> 10000 nM	11100 nM	5010 nM	8460 nM	C=CC(=O)Nc1cccc(N2C(=O)N(C)Cc3cnc(Nc4ccc(N5CCN(C)CC5)cc4F)nc32)c1	7180 nM	–
1.47 nM	11 nM	2.11 nM	2.75 nM	5.17 nM	2150 nM	> 20000 nM	73 nM	720 nM	C=CC(=O)Nc1cccc(N2C(=O)N(C)Cc3cnc(Nc4ccc(N5CCCN(C)CC5)cc4OC)nc32)c1	> 10000 nM	–
8.81 nM	39.9 nM	13.7 nM	13.5 nM	36.3 nM	2110 nM	11700 nM	27 nM	230 nM	C=CC(=O)Nc1cccc(N2C(=O)N(C)Cc3cnc(Nc4ccc(N5CCN(C)CC5)cc4OC(C)C)nc32)c1	> 10000 nM	–
1.67 nM	2.43 nM	2.42 nM	2.56 nM	6.31 nM	–	2470 nM	–	–	C=CC(=O)Nc1cccc(N2C(=O)N(c3ccc(OCc4ccccc4)cc3)Cc3cnc(Nc4ccc(N5CCN(C)CC5)cc4OC)nc32)c1	2790 nM	–
1.16 nM	6.56 nM	1.08 nM	1.21 nM	3.14 nM	750 nM	15900 nM	18 nM	47 nM	C=CC(=O)Nc1cccc(N2C(=O)N(C)Cc3cnc(Nc4ccc(N5CCN(C)CC5)cc4OC)nc32)c1	> 10000 nM	–
6.95 nM	45.7 nM	10.9 nM	12.1 nM	28.3 nM	6900 nM	18000 nM	44 nM	170 nM	C=CC(=O)Nc1cccc(N2C(=O)N(C)Cc3cnc(Nc4ccccc4)nc32)c1	> 10000 nM	–
–	–	–	–	–	–	–	1 nM	–	C=CC(=O)Nc1cc2c(Nc3ccc(F)c(Cl)c3)ncnc2cc1OCCCN1CCOCC1 [CANERTINIB]	–	–
4.41 nM	12.7 nM	2.68 nM	3.02 nM	7.1 nM	1080 nM	10400 nM	14 nM	103 nM	C=CC(=O)Nc1cccc(N2C(=O)N(C)Cc3cnc(Nc4ccc(N5CCN(C)CC5)cc4OCC)nc32)c1	> 10000 nM	–
1.95 nM	9.37 nM	1.21 nM	1.31 nM	4.18 nM	990 nM	11900 nM	31 nM	200 nM	C=CC(=O)Nc1cccc(N2C(=O)N(C)Cc3cnc(Nc4ccc(N5CCN(C)CC5)cc4C)nc32)c1	> 10000 nM	–
4.99 nM	24.9 nM	4.95 nM	6.22 nM	11.5 nM	5620 nM	> 20000 nM	740 nM	540 nM	C=CC(=O)Nc1cccc(N2C(=O)N(C)Cc3cnc(Nc4ccc(N(C)C)cc4OC)nc32)c1	> 10000 nM	–
0.3 nM	0.51 nM	0.46 nM	0.93 nM	0.98 nM	–	2800 nM	–	–	C=CC(=O)Nc1cccc(N2C(=O)N(c3ccccc3)Cc3cnc(Nc4ccc(N5CCN(C)CC5)cc4OC)nc32)c1	4020 nM	Activity [8]: Active; Activity [9]: Active; Activity [10]: Active; Activity [11]: Active; Activity [12]: Active; Activity [13]: Active; Activity [14]: Active; Activity [15]: Active; Activity (HCC827 [16]): Active; Activity (NCI-H1975 [17]): Active; inhibition (NCI-H1975 [18]): Dose-dependent effect; Activity [19]: Non-toxic; Activity (HCC827 [20]): Active; Activity (NCI-H1975 [21]): Active
0.38 nM	–	0.45 nM	0.46 nM	4.42 nM	820 nM	8420 nM	4 nM	58 nM	C=CC(=O)Nc1cccc(N2C(=O)N(C(C)C)Cc3cnc(Nc4ccc(N5CCN(C)CC5)cc4OC)nc32)c1	> 10000 nM	–
3.52 nM	9.52 nM	2.41 nM	2.83 nM	5.2 nM	1390 nM	14500 nM	150 nM	530 nM	C=CC(=O)Nc1cccc(N2C(=O)N(C)Cc3cnc(Nc4ccc(N5CCC(N(C)C)CC5)cc4OC)nc32)c1	> 10000 nM	–
29.5 nM	95.7 nM	10.4 nM	15.4 nM	36.4 nM	5060 nM	12000 nM	170 nM	610 nM	C=CC(=O)Nc1cccc(N2C(=O)N(C)Cc3cnc(Nc4ccc(N5CCCCC5)cc4OC)nc32)c1	> 10000 nM	–
> 1000 nM	> 1000 nM	> 1000 nM	> 1000 nM	> 1000 nM	> 10000 nM	> 30000 nM	–	> 20000 nM	CCC(=O)Nc1cccc(N2C(=O)N(C)Cc3cnc(Nc4ccc(N5CCN(C)CC5)cc4OC)nc32)c1	> 10000 nM	Kd [22]: 1400 nM; Kd [23]: 560 nM; Kd [24]: 1600 nM; Kd [25]: 1100 nM; Kd [26]: 850 nM
–	–	–	–	–	1390 nM	5310 nM	7 nM	48 nM	C=CC(=O)Nc1cccc(Oc2nc(Nc3ccc(N4CCN(C)CC4)cc3OC)ncc2Cl)c1	2730 nM	–

— ChEMBL document CHEMBL2029259, “Design, synthesis, and biological evaluation of novel conformationally constrained inhibitors targeting epidermal growth factor receptor threonine⁷⁹⁰ → methionine⁷⁹⁰ mutant” (J Med Chem, 2012)
